Measured values taken from PubChem BioAssay AID504846 (Johns Hopkins Ion Channel Center, 2011).
Active and inactive are the calls of the source.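 How the source made its calls: active means blocks the KCNK9 potassium channel at some tested concentration and gives a dose response curve; inactive means the rest.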

Target: Potassium channel subfamily K member 9 (Homo sapiens) (UniProt Q9NPC2)
Assay: KCNK9 potassium channel inhibitors, SAR follow-up, HEK293 cells, thallium flux (AID 504846)
Outline: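 assay system = HEK293 cells stably expressing KCNK9, loaded with FluxOR thallium-sensitive dye | probe or stimulus = K2SO4 and Tl2SO4 flux stimulus (stock 25 mM, 7 mM) | dosing = concentration-response series | timing = 20 min room-temperature compound exposure, 110 s post-stimulus read | measured by = kinetic FluxOR thallium-flux fluorescence measurement | repeats = replicate dose series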

Chain of Potassium channel subfamily K member 9 (Homo sapiens) (Q9NPC2 whole entry, looked up): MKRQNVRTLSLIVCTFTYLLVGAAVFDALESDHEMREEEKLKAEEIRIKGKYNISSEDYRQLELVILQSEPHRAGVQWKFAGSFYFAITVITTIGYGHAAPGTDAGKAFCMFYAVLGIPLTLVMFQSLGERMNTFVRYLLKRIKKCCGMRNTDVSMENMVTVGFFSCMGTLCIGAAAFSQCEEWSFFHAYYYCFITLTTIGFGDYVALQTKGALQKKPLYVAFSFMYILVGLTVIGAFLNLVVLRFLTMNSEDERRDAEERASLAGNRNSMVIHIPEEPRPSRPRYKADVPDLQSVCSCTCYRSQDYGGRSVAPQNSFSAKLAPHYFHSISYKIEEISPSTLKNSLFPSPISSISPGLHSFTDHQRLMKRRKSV

Structure (SMILES) | outcome
Cc1cccc(NC(=O)c2ccccc2NC(=O)c2ccccc2)c1 | inactive
Cc1cccc(C(=O)Nc2cccc(C(=O)Nc3ccccc3)c2)c1 | inactive
Cc1cccc(C(=O)Nc2ccccc2C(=O)Nc2ccccc2)c1 | inactive
Cc1cccc(C(=O)Nc2ccc(C(=O)Nc3ccccc3)cc2)c1 | inactive
Cc1cccc(NC(=O)c2cccc(NC(=O)c3ccccc3)c2)c1 | inactive
